Square brackets hold non-standard residues; d marks the D form. Peptide text beside a SMILES is read from it. dPhe(4-Cl) = N[C@H](Cc1ccc(Cl)cc1)C(=O)O; dPhe(4-F) = N[C@H](Cc1ccc(F)cc1)C(=O)O; d2Nal = N[C@H](Cc1ccc2ccccc2c1)C(=O)O
Legend:
[1] = target: T1, Gonadotropin-releasing hormone receptor (Rattus norvegicus) (UniProt P30969); test: Antiovulatory activity on proestrus was measured by administering as a solution in 50% propylene glycol / 0.9% saline in rat; format: functional
T1 sequence (whole entry): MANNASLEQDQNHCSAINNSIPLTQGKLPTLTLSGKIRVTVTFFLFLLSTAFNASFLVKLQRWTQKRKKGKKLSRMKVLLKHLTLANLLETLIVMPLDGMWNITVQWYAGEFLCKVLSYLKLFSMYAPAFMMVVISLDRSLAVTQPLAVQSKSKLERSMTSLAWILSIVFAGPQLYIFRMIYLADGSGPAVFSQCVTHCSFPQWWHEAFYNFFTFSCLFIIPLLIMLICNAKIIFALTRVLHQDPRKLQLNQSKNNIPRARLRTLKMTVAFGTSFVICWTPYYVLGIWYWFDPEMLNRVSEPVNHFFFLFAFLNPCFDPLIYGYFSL

[2] = target: T1, Gonadotropin-releasing hormone receptor (Rattus norvegicus); test: Antiovulatory activity on proestrus following administration of solution in corn oil in rat.; format: functional, organism-based
Summary of the method: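 Rats with at least two normal 4-day cycles were used. They were injected sc with the analogue in corn oil at noon on proestrus, about 2 h before the preovulatory LH-RH surge. Oviducts were removed on the morning of expected estrus and checked microscopically for fresh eggs, which were counted. ED50 came from percent of females ovulating plotted against log-dose, with 10 animals per dose group.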

[3] = target: T1, Gonadotropin-releasing hormone receptor (Rattus norvegicus); test: Antiovulatory activity on diestrus II following administration as a solution in corn oil (24h earlier) in rat.; format: functional, organism-based
Summary of the method: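 Female rats with at least two normal 4-day cycles before the test cycle were selected. They received the analogue sc in corn oil at noon on diestrus II, 24 h before the proestrus dosing time. On the morning of expected estrus the oviducts were examined under a dissecting microscope, and freshly ovulated eggs were counted. ED50 was taken from percent ovulating versus log-dose, with 10 rats per dose group and usually three or more dose groups.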

SMILES	ED50 (ug injection-1) [1]	ED50 (ug injection-1) [2]	ED50 (ug injection-1) [3]
CC(=O)N[C@H](Cc1ccc2ccccc2c1)C(=O)N[C@H](Cc1ccc(Cl)cc1)C(=O)N[C@H](Cc1cccnc1)C(=O)N[C@@H](CO)C(=O)N[C@@H](Cc1ccc(O)cc1)C(=O)N[C@H](CCCN=C(N)N)C(=O)N[C@@H](CC(C)C)C(=O)N[C@@H](CCCN=C(N)N)C(=O)N1CCC[C@H]1C(=O)N[C@H](C)C(N)=O	0.5	0.3	–
CCNC(=NCCCC[C@@H](NC(=O)[C@H](Cc1ccc(O)cc1)NC(=O)[C@H](CO)NC(=O)[C@@H](Cc1c[nH]c2ccccc12)NC(=O)[C@@H](Cc1ccc(Cl)cc1)NC(=O)[C@@H](Cc1ccc2ccccc2c1)NC(C)=O)C(=O)N[C@@H](CC(C)C)C(=O)N[C@@H](CCCN=C(N)N)C(=O)N1CCC[C@H]1C(=O)N[C@H](C)C(N)=O)NCC (stereo in doubt)	0.7	0.5	2.5
CCNC(=NCCCC[C@@H](NC(=O)[C@H](Cc1ccc(O)cc1)NC(=O)[C@H](CO)NC(=O)[C@@H](Cc1c[nH]c2ccccc12)NC(=O)[C@@H](Cc1ccc(Cl)cc1)NC(=O)[C@@H](Cc1ccc(Cl)cc1)NC(C)=O)C(=O)N[C@@H](CC(C)C)C(=O)N[C@@H](CCCN=C(N)N)C(=O)N1CCC[C@H]1C(=O)NCC(N)=O)NCC	2	2.4	16
CCNC(=NCCCC[C@@H](NC(=O)[C@H](Cc1ccc(O)cc1)NC(=O)[C@H](CO)NC(=O)[C@@H](Cc1c[nH]c2ccccc12)NC(=O)[C@@H](Cc1ccc(Cl)cc1)NC(=O)[C@@H](Cc1c[nH]c2ccccc12)NC(C)=O)C(=O)N[C@@H](CC(C)C)C(=O)N[C@@H](CCCN=C(N)N)C(=O)N1CCC[C@H]1C(=O)NCC(N)=O)NCC	–	3.4	–
CC(=O)N[C@H](Cc1ccc2ccccc2c1)C(=O)N[C@H](Cc1ccc(F)cc1)C(=O)N[C@H](Cc1c[nH]c2ccccc12)C(=O)N[C@@H](CO)C(=O)N[C@@H](Cc1ccc(O)cc1)C(=O)N[C@H](CCCN=C(N)N)C(=O)N[C@@H](CC(C)C)C(=O)N[C@@H](CCCN=C(N)N)C(=O)N1CCC[C@H]1C(=O)NCC(N)=O (Ac-[d2Nal][dPhe(4-F)][dW]SY[dR]LRPG-NH2)	2.4	1.1	9
CC(=O)N[C@H](Cc1ccc(Cl)cc1)C(=O)N[C@H](Cc1ccc(Cl)cc1)C(=O)N[C@H](Cc1c[nH]c2ccccc12)C(=O)N[C@@H](CO)C(=O)N[C@@H](Cc1ccc(O)cc1)C(=O)N[C@H](CCCN=C(N)N)C(=O)N[C@@H](CC(C)C)C(=O)N[C@@H](CCCN=C(N)N)C(=O)N1CCC[C@H]1C(=O)N[C@H](C)C(N)=O (Ac-[dPhe(4-Cl)][dPhe(4-Cl)][dW]SY[dR]LRP[dA]-NH2)	1.7	1.2	5
CCCNC(=NCCCC[C@@H](NC(=O)[C@H](Cc1ccc(O)cc1)NC(=O)[C@H](CO)NC(=O)[C@@H](Cc1c[nH]c2ccccc12)NC(=O)[C@@H](Cc1ccc(F)cc1)NC(=O)[C@@H](Cc1ccc2ccccc2c1)NC(C)=O)C(=O)N[C@@H](CC(C)C)C(=O)N[C@@H](CCCN=C(N)N)C(=O)N1CCC[C@H]1C(=O)NCC(N)=O)NCCC	2.4	4.7	12
CCNC(=NCCCC[C@@H](NC(=O)[C@H](Cc1ccc(O)cc1)NC(=O)[C@H](CO)NC(=O)[C@@H](Cc1c[nH]c2ccccc12)NC(=O)[C@@H](Cc1ccc(F)cc1)NC(=O)[C@@H](Cc1ccc2ccccc2c1)NC(C)=O)C(=O)N[C@@H](CC(C)C)C(=O)N[C@@H](CCCN=C(N)N)C(=O)N1CCC[C@H]1C(=O)NCC(N)=O)NCC	1.6	1.4	3.5
CCCNC(=NCCCC[C@@H](NC(=O)[C@H](Cc1ccc(O)cc1)NC(=O)[C@H](CO)NC(=O)[C@@H](Cc1c[nH]c2ccccc12)NC(=O)[C@@H](Cc1ccc(Cl)cc1)NC(=O)[C@@H](Cc1ccc(Cl)cc1)NC(C)=O)C(=O)N[C@@H](CC(C)C)C(=O)N[C@@H](CCCN=C(N)N)C(=O)N1CCC[C@H]1C(=O)NCC(N)=O)NCCC	2.6	2.3	16

The remaining lines, values ahead:

ED50 (ug injection-1) [1]	ED50 (ug injection-1) [2]	ED50 (ug injection-1) [3]	SMILES
2.6	2	14	CCCNC(=NCCCC[C@@H](NC(=O)[C@H](Cc1ccc(O)cc1)NC(=O)[C@H](CO)NC(=O)[C@@H](Cc1c[nH]c2ccccc12)NC(=O)[C@@H](Cc1ccc(Cl)cc1)NC(=O)[C@@H](Cc1ccc(Cl)cc1)NC(C)=O)C(=O)N[C@@H](CC(C)C)C(=O)N[C@@H](CCCN=C(N)N)C(=O)N1CCC[C@H]1C(=O)N[C@H](C)C(N)=O)NCCC
1.7	0.8	5	CNC(=NCCCC[C@@H](NC(=O)[C@H](Cc1ccc(O)cc1)NC(=O)[C@H](CO)NC(=O)[C@@H](Cc1c[nH]c2ccccc12)NC(=O)[C@@H](Cc1ccc(F)cc1)NC(=O)[C@@H](Cc1ccc2ccccc2c1)NC(C)=O)C(=O)N[C@@H](CC(C)C)C(=O)N[C@@H](CCCN=C(N)N)C(=O)N1CCC[C@H]1C(=O)NCC(N)=O)NC
2.2	3.3	140	CC(=O)N1CCC[C@H]1C(=O)N[C@H](Cc1ccc(F)cc1)C(=O)N[C@H](Cc1ccc2ccccc2c1)C(=O)N[C@@H](CO)C(=O)NC(Cc1ccc(O)cc1)C(=O)N[C@@H](Cc1ccc2ccccc2c1)C(=O)N[C@@H](CC(C)C)C(=O)N[C@@H](CCCN=C(N)N)C(=O)N1CCC[C@H]1C(=O)NCC(N)=O (stereo in doubt)
1.6	1	5.6	CNC(=NCCCC[C@@H](NC(=O)[C@H](Cc1ccc(O)cc1)NC(=O)[C@H](CO)NC(=O)[C@@H](Cc1c[nH]c2ccccc12)NC(=O)[C@@H](Cc1ccc(Cl)cc1)NC(=O)[C@@H](Cc1ccc(Cl)cc1)NC(C)=O)C(=O)N[C@@H](CC(C)C)C(=O)N[C@@H](CCCN=C(N)N)C(=O)N1CCC[C@H]1C(=O)N[C@H](C)C(N)=O)NC
1.3	2	< 8	CC(=O)N[C@H](Cc1ccc(Cl)cc1)C(=O)N[C@H](Cc1ccc(Cl)cc1)C(=O)N[C@H](Cc1c[nH]c2ccccc12)C(=O)N[C@@H](CO)C(=O)N[C@@H](Cc1ccc(O)cc1)C(=O)N[C@H](CCCCN=C(N)N)C(=O)N[C@@H](CC(C)C)C(=O)N[C@@H](CCCN=C(N)N)C(=O)N1CCC[C@H]1C(=O)N[C@H](C)C(N)=O
2	1	2.5	CCNC(=NCCCC[C@@H](NC(=O)[C@H](Cc1ccc(O)cc1)NC(=O)[C@H](CO)NC(=O)[C@@H](Cc1c[nH]c2ccccc12)NC(=O)[C@@H](Cc1ccc(Cl)cc1)NC(=O)[C@@H](Cc1ccc2ccccc2c1)NC(C)=O)C(=O)N[C@@H](CC(C)C)C(=O)N[C@@H](CCCN=C(N)N)C(=O)N1CCC[C@H]1C(=O)NCC(N)=O)NCC
1.7	1.6	3.3	CCNC(=NCCCC[C@@H](NC(=O)[C@H](Cc1ccc(O)cc1)NC(=O)[C@H](CO)NC(=O)[C@@H](Cc1c[nH]c2ccccc12)NC(=O)[C@@H](Cc1ccc(Cl)cc1)NC(=O)[C@@H](Cc1ccc(Cl)cc1)NC(C)=O)C(=O)N[C@@H](CC(C)C)C(=O)NC(CCCN=C(N)N)C(=O)N1CCC[C@H]1C(=O)N[C@H](C)C(N)=O)NCC (stereo not given in full)
